pIC50: −log10 of the molar value. Active and inactive are the calls of the source. No cut-off for these calls is given here.
Legend:
[1] = biological target: Telomerase reverse transcriptase (Homo sapiens) (UniProt O14746); assay: Residual activity of human TERT in H1299 cells at 10 uM after 24 hrs by SEAP reporter gene assay
PC-3 = assay: Cytotoxicity against human PC3 cells after 48 hrs by SRB assay; type: functional, cell-based; conditions: PC-3, 48 h
Method in brief: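 PC-3 cells grown in RPMI1640 with 10% FBS at 37 °C, 5% CO₂. Seeded in medium with 5% FBS; after 24 h, one plate fixed with 10% TCA as T₀. Compound or 0.1% DMSO vehicle added for 48 h, then TCA fixation and 0.4% SRB in 1% acetic acid. Dye solubilized in 10 mM Trizma base, absorbance read at 515 nm. IC50 is the concentration giving 50% reduction of the protein gain in controls.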

[2] = biological target: Telomerase reverse transcriptase (Homo sapiens) (UniProt O14746); assay: Residual activity of human TERT in H1299 cells at 100 uM after 24 hrs by SEAP reporter gene assay
[3] = Growth of human H1299 cells at 100 uM 48 hrs by MTT assay; conditions: NCI-H1299, 48 h
[4] = biological target: Telomerase reverse transcriptase (Homo sapiens) (UniProt O14746); assay: Residual activity of human TERT in H1299 cells at 1 uM after 24 hrs by SEAP reporter gene assay
[5] = Growth of human H1299 cells at 1 uM after 48 hrs by MTT assay; conditions: NCI-H1299, 48 h
[6] = biological target: Telomerase reverse transcriptase (Homo sapiens) (UniProt O14746); assay: Inhibition of telomerase activity in human H1299 cell free extract at 10 uM by modified TRAP assay
Method in brief: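 TRAP assay using total cell lysate from H1299 lung cancer cells as the telomerase source, with protein measured against BSA standards. Compounds tested at 10 µM. Controls were lysate without inhibitor (positive) and RNase A-treated extract without inhibitor (negative).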

[7] = Growth of human H1299 cells at 10 uM after 48 hrs by MTT assay; conditions: NCI-H1299, 48 h

Telomerase reverse transcriptase (Homo sapiens), sequence (O14746 whole entry): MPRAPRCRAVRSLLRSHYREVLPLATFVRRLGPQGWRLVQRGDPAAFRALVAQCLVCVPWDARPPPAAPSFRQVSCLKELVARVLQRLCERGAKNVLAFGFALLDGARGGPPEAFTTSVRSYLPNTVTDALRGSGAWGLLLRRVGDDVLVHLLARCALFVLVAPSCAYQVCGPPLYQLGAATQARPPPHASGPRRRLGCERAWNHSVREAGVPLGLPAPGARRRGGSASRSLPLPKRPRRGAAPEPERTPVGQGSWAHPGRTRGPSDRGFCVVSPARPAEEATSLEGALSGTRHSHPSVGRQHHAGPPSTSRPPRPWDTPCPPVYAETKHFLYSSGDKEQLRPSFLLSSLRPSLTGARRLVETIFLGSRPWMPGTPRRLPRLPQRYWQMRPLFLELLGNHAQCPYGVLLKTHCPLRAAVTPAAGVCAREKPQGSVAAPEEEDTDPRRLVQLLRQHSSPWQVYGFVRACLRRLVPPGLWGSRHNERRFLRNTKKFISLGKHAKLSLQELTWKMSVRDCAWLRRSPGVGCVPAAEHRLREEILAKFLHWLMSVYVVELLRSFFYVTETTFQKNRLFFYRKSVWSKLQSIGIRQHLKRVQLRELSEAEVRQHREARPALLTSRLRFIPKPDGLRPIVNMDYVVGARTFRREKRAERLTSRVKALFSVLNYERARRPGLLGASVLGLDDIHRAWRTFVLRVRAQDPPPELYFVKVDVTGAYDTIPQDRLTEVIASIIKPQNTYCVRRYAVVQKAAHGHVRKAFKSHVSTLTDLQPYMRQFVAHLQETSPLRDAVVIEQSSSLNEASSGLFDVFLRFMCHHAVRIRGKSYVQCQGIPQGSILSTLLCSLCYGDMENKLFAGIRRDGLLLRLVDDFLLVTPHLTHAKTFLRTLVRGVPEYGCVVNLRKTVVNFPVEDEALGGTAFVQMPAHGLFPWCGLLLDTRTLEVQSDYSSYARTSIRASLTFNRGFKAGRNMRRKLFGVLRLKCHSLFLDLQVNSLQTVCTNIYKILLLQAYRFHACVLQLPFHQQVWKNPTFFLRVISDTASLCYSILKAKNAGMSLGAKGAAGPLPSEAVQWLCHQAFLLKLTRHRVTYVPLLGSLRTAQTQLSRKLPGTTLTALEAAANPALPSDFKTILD

Row | Structure (SMILES) | residual activity [1] [%] | residual activity [2] [%] | residual activity [4] [%] | inhibition [6] | pIC50 (PC-3) | growth, % of control at 100 µM [3] [%] | growth, % of control at 1 µM [5] [%] | growth, % of control at 10 µM [7] [%]
1 | O=C(CCl)Nc1ccc2c(c1NC(=O)CSc1ccccc1)C(=O)c1ccccc1C2=O | 3 | 0 | 80 | inactive | 5.27 | 0 | 88 | 5
2 | Cc1ccc(C(=O)Nc2c(NC(=O)CN3CCN(c4ccccc4)CC3)ccc3c2C(=O)c2ccccc2C3=O)cc1 | 88 | 15 | 93 | inactive | < 4.70 | 23 | 80 | 76
3 | Cc1ccc(C(=O)Nc2c(NC(=O)CN3CCN(CCO)CC3)ccc3c2C(=O)c2ccccc2C3=O)cc1 | 8 | 0 | 76 | inactive | 5.68 | 0 | 71 | 44

More lines, main results first:

Row | residual activity [1] [%] | residual activity [2] [%] | residual activity [4] [%] | inhibition [6] | Structure (SMILES) | pIC50 (PC-3) | growth, % of control at 100 µM [3] [%] | growth, % of control at 1 µM [5] [%] | growth, % of control at 10 µM [7] [%]
4 | 92 | 15 | 113 | inactive | O=C(CCCCl)Nc1ccc2c(c1NC(=O)CCCCl)C(=O)c1ccccc1C2=O | 5.40 | 19 | 103 | 79
5 | 72 | 4 | 82 | inactive | O=C(CCl)Nc1ccc2c(c1NC(=O)COc1ccccc1)C(=O)c1ccccc1C2=O | < 4.70 | 4 | 101 | 66
6 | 92 | 15 | 113 | inactive | O=C(CCl)Nc1ccc2c(c1NC(=O)CCCl)C(=O)c1ccccc1C2=O | 5.91 | 19 | 103 | 79

Reference: ChEMBL document CHEMBL1926565, “Synthesis, antiproliferative activities and telomerase inhibition evaluation of novel asymmetrical 1,2-disubstituted amidoanthraquinone derivatives” (Eur J Med Chem, 2012)
